The record followed here is ChEMBL document CHEMBL4024779, “Novel Terminal Bipheny-Based Diapophytoene Desaturases (CrtN) Inhibitors as Anti-MRSA/VISR/LRSA Agents with Reduced hERG Activity” (J Med Chem, 2018).

pIC50: −log10 of the molar value. The source made the active and inactive calls. No cut-off for these calls is given here.

Series [1] has as its system Staphylococcus aureus. As to the kind of experiment: In vivo anti-virulence activity against methicillin-resistant Staphylococcus aureus Mu50 infected in BALB/c mouse model assessed as reduction in bacterial load in kidneys at 0.1 mg bid for 3.5 days administered intraperitoneally 6 hrs post infection by serial dilution method. The format is functional. Set-up: scale not given: the % may be the effect or the level left. The method, boiled down: (§1)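 Mice (n=10 per group) infected retro-orbitally with S. aureus Mu50 (1.1 × 10^9 or 1.3 × 10^9 CFU) or NRS271 (2.3 × 10^8 CFU). Compound given i.p. b.i.d., either 6 h after infection for 3.5 d or 24 h before infection for 4.5 d. Mice killed after 4.5 d; log10 CFU per organ counted in kidneys and hearts. Two-tailed Mann−Whitney test.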

The test system of series [2] is Staphylococcus aureus. As to the kind of experiment: In vivo anti-virulence activity against Staphylococcus aureus Newman infected in BALB/c mouse model assessed as reduction in bacterial load in kidneys at 0.1 mg bid for 4.5 days administered intraperitoneally 24 hrs prior to infection by serial dilution method. The format is functional, organism-based. The method, boiled down: (§2)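 Mice (n=10 per group) got 2.3 × 10^7 CFU S. aureus Newman by retro-orbital injection. Compound was given intraperitoneally b.i.d., either 24 h before infection (4.5 d) or 6 h after infection (3.5 d). Mice were sacrificed after 4.5 d and CFU counted in kidneys and hearts. Groups were compared by two-tailed Mann-Whitney test.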

For series [3], the system named is Staphylococcus aureus. As to the kind of experiment: Antibacterial activity against methicillin-resistant Staphylococcus aureus USA400 MW2 assessed as change in bacterial growth at 0.2 mM […]. The format is functional.
The subject of series [4] is Staphylococcus aureus. As to the kind of experiment: Chemo-sensitization activity in non-pigmented Staphylococcus aureus Newman assessed as increase in H2O2-induced bacterial death by measuring survival rate at 1 uM pre-incubated for 24 hrs followed by H2O2 addition measured after 30 mins by serial dilution method (reference value: 33.3%). It is filed as functional. The method, boiled down: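 S. aureus Newman was pre-incubated with 1 µM compound, with N-acetylcysteine as antioxidant control, or mock-treated. Cells were then exposed to 1.5% H2O2. Percent bacterial survival was compared with the mock-treated culture.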

The test system of series [5] is Staphylococcus aureus. The series is described as follows: In vivo anti-virulence activity against methicillin-resistant Staphylococcus aureus Mu50 infected in BALB/c mouse model assessed as reduction in bacterial load in kidneys at 0.1 mg bid for 4.5 days administered intraperitoneally 24 hrs prior to infection by serial dilution method. The format is functional. Set-up: scale not given: the % may be the effect or the level left. The method, boiled down: as §1

Series [6] relates to Staphylococcus aureus. The series is described as follows: Antibacterial activity against methicillin-resistant Staphylococcus aureus Mu50 assessed as change in bacterial growth at 0.2 mM […]. The format is functional.
The test system of series [7] is Staphylococcus aureus. The series is described as follows: In vivo anti-virulence activity against methicillin-resistant Staphylococcus aureus NRS271 infected in BALB/c mouse model assessed as reduction in bacterial load in heart at 0.4 mg bid for 4.5 days administered intraperitoneally 24 hrs prior to infection by serial dilution method. Set-up: scale not given: the % may be the effect or the level left. The format is functional. The method, boiled down:
as §1

The test system of series [8] is Staphylococcus aureus. As to the kind of experiment: In vivo anti-virulence activity against methicillin-resistant Staphylococcus aureus NRS271 infected in BALB/c mouse model assessed as reduction in bacterial load in kidneys at 0.1 mg bid for 3.5 days administered intraperitoneally 6 hrs post infection by serial dilution method. It is filed as functional. Set-up: scale not given: the % may be the effect or the level left. In outline: as §1

Series [9] concerns Staphylococcus aureus. As to the kind of experiment: In vivo anti-virulence activity against methicillin-resistant Staphylococcus aureus NRS271 infected in BALB/c mouse model assessed as reduction in bacterial load in kidneys at 0.4 mg bid for 3.5 days administered intraperitoneally 6 hrs post infection by serial dilution method. The format is functional. More on the design: scale not given: the % may be the effect or the level left. In outline: as §1

Series [10] concerns Staphylococcus aureus. The series is described as follows: In vivo anti-virulence activity against Staphylococcus aureus Newman infected in BALB/c mouse model assessed as reduction in bacterial load in heart at 0.4 mg bid for 4.5 days administered intraperitoneally 24 hrs prior to infection by serial dilution method. The format is functional, organism-based. In outline: as §2

Series [11] concerns the target T1, 4,4'-diapophytoene desaturase (4,4'-diaponeurosporene-forming) (Staphylococcus aureus (strain Newman), UniProt O07855).
T1 sequence (O07855 whole entry): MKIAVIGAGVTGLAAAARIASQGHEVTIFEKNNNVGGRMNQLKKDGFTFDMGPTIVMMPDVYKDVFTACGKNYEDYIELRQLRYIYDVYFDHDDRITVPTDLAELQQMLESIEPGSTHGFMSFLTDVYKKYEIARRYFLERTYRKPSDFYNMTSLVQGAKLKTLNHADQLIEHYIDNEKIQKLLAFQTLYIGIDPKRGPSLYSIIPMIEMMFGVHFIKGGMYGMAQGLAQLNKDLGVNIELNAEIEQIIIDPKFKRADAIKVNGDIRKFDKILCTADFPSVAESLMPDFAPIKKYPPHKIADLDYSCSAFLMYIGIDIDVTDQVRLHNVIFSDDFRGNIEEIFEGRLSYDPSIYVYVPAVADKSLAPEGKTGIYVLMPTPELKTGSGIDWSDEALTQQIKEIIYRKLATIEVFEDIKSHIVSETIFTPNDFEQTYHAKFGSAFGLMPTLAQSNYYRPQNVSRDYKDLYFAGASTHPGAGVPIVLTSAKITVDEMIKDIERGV
As to the kind of experiment: Inhibition of CrtN in Staphylococcus aureus Newman assessed as reduction in staphyloxanthin levels after 48 hrs by spectrophotometric method-based pigment inhibition assay. Set-up: species or system Staphylococcus aureus subsp. aureus str. Newman.

Series [12] concerns Staphylococcus aureus. As to the kind of experiment: In vivo anti-virulence activity against Staphylococcus aureus Newman infected in BALB/c mouse model assessed as reduction in bacterial load in kidneys at 0.4 mg bid for 3.5 days administered intraperitoneally 6 hrs post infection by serial dilution method. The format is functional, organism-based. In outline: as §2
Series [13] deals with Staphylococcus aureus. As to the kind of experiment: In vivo anti-virulence activity against methicillin-resistant Staphylococcus aureus Mu50 infected in BALB/c mouse model assessed as reduction in bacterial load in heart at 0.4 mg bid for 3.5 days administered intraperitoneally 6 hrs post infection by serial dilution method. It is filed as functional. More on the design: scale not given: the % may be the effect or the level left. The method, boiled down: as §1

The test system of series [14] is Staphylococcus aureus. As to the kind of experiment: In vivo anti-virulence activity against methicillin-resistant Staphylococcus aureus Mu50 infected in BALB/c mouse model assessed as reduction in bacterial load in heart at 0.1 mg bid for 4.5 days administered intraperitoneally 24 hrs prior to infection by serial dilution method. The format is functional. More on the design: scale not given: the % may be the effect or the level left. The method, boiled down: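 Mice were challenged with 1.3 × 10^9 CFU Mu50. Compound was given intraperitoneally, either 24 h before or 6 h after infection. Log10 CFU was counted in kidneys and hearts.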

Series [15] concerns Staphylococcus aureus. The series is described as follows: In vivo anti-virulence activity against methicillin-resistant Staphylococcus aureus Mu50 infected in BALB/c mouse model assessed as reduction in bacterial load in heart at 0.4 mg bid for 4.5 days administered intraperitoneally 24 hrs prior to infection by serial dilution method. The format is functional. Set-up: scale not given: the % may be the effect or the level left. The method, boiled down:
as §1

Series [16] concerns the target T1, 4,4'-diapophytoene desaturase (4,4'-diaponeurosporene-forming). As to the kind of experiment: Inhibition of Staphylococcus aureus Newman 6His-tagged CrtN expressed in Escherichia coli BL21 (DE3)/pET28a::CrtN assessed as reduction in staphyloxanthin levels using diapophytoene as substrate after overnight incubation by spectrophotometric analysis. More on the design: species or system Staphylococcus aureus subsp. aureus str. Newman.

The test system of series [17] is Staphylococcus aureus. As to the kind of experiment: Chemo-sensitization activity in human whole blood infected with compound-pre-treated non-pigmented Staphylococcus aureus Newman strain assessed as whole blood-induced bacterial killing by measuring survival rate at 1 uM after 6 hrs by serial dilution method (reference value: 13.3%). It is filed as functional.

The nature of series [18]: Inhibition of CrtN in methicillin-resistant Staphylococcus aureus NRS271 assessed as reduction in staphyloxanthin levels after 48 hrs by spectrophotometric method-based pigment inhibition assay.
Series [19] concerns Staphylococcus aureus. The series is described as follows: Antibacterial activity against Staphylococcus aureus Newman assessed as change in bacterial growth at 0.2 mM […]. It is filed as functional.
Series [20] can be described thus: Aqueous solubility of compound after 24 hrs by HPLC method. It is filed as physicochemical.
Series [21] relates to Staphylococcus aureus. As to the kind of experiment: In vivo anti-virulence activity against Staphylococcus aureus Newman infected in BALB/c mouse model assessed as reduction in bacterial load in kidneys at 0.1 mg bid for 3.5 days administered intraperitoneally 6 hrs post infection by serial dilution method. The format is functional, organism-based. In outline: as §2

For `CN(C/C=C/c1ccc(-c2ccccc2)cc1)Cc1coc2ccccc12.Cl`, the Activity in the series with Staphylococcus aureus [1], with Staphylococcus aureus [5], with Staphylococcus aureus [7], in the series with Staphylococcus aureus [8], in the series with Staphylococcus aureus [9] and in the series on Staphylococcus aureus [13] was above 95% each time. Moreover, the Activity in the series on Staphylococcus aureus [14] and in the series with Staphylococcus aureus [15] was above 95% each time. The result in the series with Staphylococcus aureus [2], in the series with Staphylococcus aureus [10], in the series with Staphylococcus aureus [12] and in the series with Staphylococcus aureus [21] was Active. The result in the series on Staphylococcus aureus [3], in the series with Staphylococcus aureus [6] and in the series on Staphylococcus aureus [19] was inactive. Also, the figures for the survival at 1 µM with Staphylococcus aureus [4] and in the series on Staphylococcus aureus [17] were 3% and 1.3%, respectively. In addition, the pIC50 – broadly, the negative decadic logarithm of the IC50, by convention in mol/L – in [11] is 8.70; in series [16], 6.40; in series [18], 8.25. Also, in [20], the concentration in solution (solubility at 24 h) was 200 µg/mL.

`CN(C/C=C/c1ccc(-c2ccccc2)cc1)Cc1cccc2cc[nH]c12.Cl`: the Activity in the series with Staphylococcus aureus [1], in the series on Staphylococcus aureus [5], in the series with Staphylococcus aureus [7], in the series on Staphylococcus aureus [8], in the series with Staphylococcus aureus [9] and in the series on Staphylococcus aureus [13] was above 95% in each case. The Activity in the series with Staphylococcus aureus [14] and in the series with Staphylococcus aureus [15] was above 95% in each case. The outcome in the series with Staphylococcus aureus [2], with Staphylococcus aureus [3], in the series on Staphylococcus aureus [6], in the series with Staphylococcus aureus [10], in the series on Staphylococcus aureus [12] and with Staphylococcus aureus [19] was inactive. For the same molecule, the outcome with Staphylococcus aureus [21] was inactive. Also, the outcome with Staphylococcus aureus [4] and with Staphylococcus aureus [17] was Active. The pIC50 in series [11] was 8.48; in [16] it was 6.70; in series [18] it was 8.00. For the same molecule, the concentration in solution in series [20] (solubility at 24 h) came to 200 µg/mL.
